# Assay results pooled from the literature.
# LRRK2: Leucine-rich repeat serine/threonine-protein kinase 2 (LRRK2, Homo sapiens, UniProt Q5S007)
# LRRK2 G2019S: Leucine-rich repeat serine/threonine-protein kinase 2 (LRRK2, Homo sapiens, UniProt Q5S007, G2019S)
SMILES,target,assay,setting,measurement,value
O=C(Nc1cnn(-c2csc(C(=O)NC3COC3)c2)c1)Nc1ccccc1Cl,LRRK2,"enzyme activity, inhibitor",5 µM,remaining activity,88.2%
CCN(CC)CCNC(=O)c1c(C)[nH]c(/C=C2\C(=O)Nc3ccc(F)cc32)c1C,LRRK2,cell-free assay,0.5 µM,remaining signal,3.34%
COc1cc(-c2cc(-c3ccc(N4CCNCC4)cc3)cnc2N)cc(OC)c1OC,LRRK2,"enzyme activity, inhibitor",1 µM,inhibition,33%
COc1ccc2c(c1)O[C@@H](c1ccc(OC)c(OC)c1)C[C@H]2NC(=O)C1(c2ccc3c(c2)OC(F)(F)O3)CC1,LRRK2,"cell-free assay, competition with immobilised ligand",1 µM,remaining binding,87%
COc1cc2nccc(Oc3ccc(NC(=O)c4c5n(n(-c6ccc(F)cc6)c4=O)CCCC5)cc3)c2cc1OC,LRRK2,"enzyme activity, inhibitor",0.1 µM,inhibition,0%
CC(C)(O)[C@H]1CC[C@H](Nc2ccc3ncc(-c4cccc(C(F)(F)F)c4)n3n2)CC1,LRRK2,"enzyme activity, inhibitor",1 µM,remaining activity,66.1%
Cc1ccc(C(=O)Nc2ccc(CN3CCN(C)CC3)c(C(F)(F)F)c2)cc1C#Cc1cnc2cccnn12,LRRK2,"enzyme activity, inhibitor",23.5 nM,remaining activity,83%
O=C1Nc2ccc(Cl)cc2C1=Cc1cc(Cl)c(O)c(Cl)c1,LRRK2,cell-free assay,0.5 µM,remaining signal,11%
O=C(O)c1cc(-c2ccc(C3CCNCC3)cc2)c2ccc(-c3ccc(C(F)(F)F)cc3)cc2c1,LRRK2,"cell-free assay, competition with immobilised ligand",1 µM,remaining binding,100%
Cc1ccc(NC(=O)c2ccc(CN3CCN(C)CC3)cc2)cc1Nc1nc(-c2cccnc2)cs1,LRRK2,cell-free assay,0.5 µM,remaining signal,107%
Cc1nc(Cc2cccc(C(F)(F)F)c2)sc1-c1ccc(C(N)=O)nc1,LRRK2,"cell-free assay, competition with immobilised ligand",1 µM,remaining binding,92%
CN(C)C1CCN(CC#Cc2nn(C3CCCC3)c3nc(NCc4ccccc4)ncc23)C1 (stereo not drawn),LRRK2,"enzyme activity, inhibitor, FRET",0.1 µM,inhibition,-1%
COc1cc(-c2cn(C3CCc4c(F)cccc4N(CC(F)(F)F)C3=O)nn2)ccc1-n1cnc(C)c1 (stereo not drawn),LRRK2 G2019S,"cell-free assay, competition with immobilised ligand",1 µM,remaining binding,100%
COc1cc(Cl)c(C(=O)N[C@@H](CN[C@H]2CC[C@@H](N)CC2)Cc2ccc(C#N)cc2)cc1-c1ccc(CN[C@H](C)c2ccc(C)cc2)o1,LRRK2,"enzyme activity, inhibitor",1 µM,remaining activity,104%
O=C(NCc1ncc(C(F)(F)F)cc1Cl)c1ccc2c(c1)C1(CCS(=O)(=O)CC1)[C@H](C1CC1)N2S(=O)(=O)c1ccc(F)cc1,LRRK2 G2019S,"cell-free assay, competition with immobilised ligand",1 µM,remaining binding,100%
Nc1ncnc2occ(-c3ccc(NC(=O)Nc4cc(C(F)(F)F)ccc4F)cc3)c12,LRRK2 G2019S,"cell-free assay, inhibitor",20 µM,remaining signal,12%
CN([C@@H]1CCc2c(CC(=O)O)c3cc(S(C)(=O)=O)ccc3n2C1)S(=O)(=O)c1ccc(F)cc1,LRRK2,"cell-free assay, competition with immobilised ligand",1 µM,remaining binding,100%
CC(C)(C)c1nc(-c2cccc(NS(=O)(=O)c3c(F)cccc3F)c2F)c(-c2ccnc(N)n2)s1,LRRK2,"enzyme activity, inhibitor, radiometric",1 µM,remaining activity,102%
